From publication PMC5477668 (Journal of medicinal chemistry, 2017)

Assays:
PAD2 [1] = biological target: T1, PAD2 (Homo sapiens, UniProt Q9Y2J8); assay: Target engagement assay with HEK293T/PAD2 cells; assay type: cell-based
PAD1 = PAD1 inactivation kinetics; assay type: biochemical
Outline: (§1)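 Purified PAD enzyme (2.0 μM) was preincubated at 37 °C with various inactivator concentrations in 50 mM HEPES pH 7.6, 10 mM CaCl2 and 2 mM DTT. Aliquots taken over time were added to the same buffer containing 10 mM BAEE, run for 15 min, then quenched in liquid nitrogen. Citrulline was measured by COLDER. k_obs came from exponential decay fits, and k_inact and K_I from saturation fits. At least duplicate.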

PAD2 [2] = biological target: T1, PAD2; assay: PAD2 inactivation kinetics; assay type: biochemical; settings: for PAD2 potency: as compared to BB-F-amidine (4a) and BB-Cl-amidine (4b); for fold increase in PAD2 potency and selectivity: relative to Cl-amidine; for fold more potent PAD2 inhibitor in vitro: than BB-Cl-amidine (4b); for PAD2-selectivity: up to, other isozyme not named; for fold decrease in PAD2 potency: compared to 30a
Outline: as §1

PAD4 = PAD4 inactivation kinetics; assay type: biochemical
Outline: as §1

HEK293T/PAD2 cells = assay: Cellular uptake assay; assay type: in vitro ADME, human
Outline: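 HEK293T/PAD2 cells in HBS with 2 mM CaCl2 were treated with 0.5 μM ionomycin and test compound at 25 μM, as in the target engagement protocol. Cells were scraped, washed 4× with HBS, extracted in acetonitrile by sonication for 1 h at 0 °C, then cleared, filtered and analysed by LCMS. Analyte peak area was compared with the peak area of 25 μM compound injected directly.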

HEK293T cells = assay: Cytotoxicity study; assay type: cell-based, human; settings: than BB-Cl-amidine (4b)
Outline: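 Human HEK293T cells were plated at 2.5 × 10⁶ cells/well. Next day they were exposed for 24 h to DMSO, Triton X-100, or a range of test-compound concentrations. Viability was read by XTT absorbance at 475 nm. EC50 came from an eight-point dose-response fit with range, slope factor and background terms.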

[3] = as compared to BB-F-amidine (4a)
[4] = as compared to BB-Cl-amidine (4b)

T1 sequence (Q9Y2J8 whole entry): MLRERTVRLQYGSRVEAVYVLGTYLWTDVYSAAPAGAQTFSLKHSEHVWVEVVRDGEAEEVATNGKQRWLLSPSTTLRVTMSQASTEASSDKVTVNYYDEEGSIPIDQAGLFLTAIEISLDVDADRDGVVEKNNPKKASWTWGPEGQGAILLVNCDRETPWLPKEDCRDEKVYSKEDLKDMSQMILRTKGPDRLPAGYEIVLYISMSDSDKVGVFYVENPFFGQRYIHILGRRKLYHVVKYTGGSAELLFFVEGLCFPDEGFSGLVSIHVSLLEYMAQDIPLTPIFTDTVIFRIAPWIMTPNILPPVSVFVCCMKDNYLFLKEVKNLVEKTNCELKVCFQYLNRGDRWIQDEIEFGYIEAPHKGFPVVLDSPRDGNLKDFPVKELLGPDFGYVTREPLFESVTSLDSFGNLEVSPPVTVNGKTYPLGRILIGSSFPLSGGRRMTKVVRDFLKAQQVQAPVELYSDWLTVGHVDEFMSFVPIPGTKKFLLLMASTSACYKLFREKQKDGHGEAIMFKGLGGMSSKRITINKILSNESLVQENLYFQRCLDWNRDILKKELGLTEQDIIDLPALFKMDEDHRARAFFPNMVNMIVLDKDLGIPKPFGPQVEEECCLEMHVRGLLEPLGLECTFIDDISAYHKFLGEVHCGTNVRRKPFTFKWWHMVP

Structure (SMILES): N=C(CF)NCCC[C@H](NC(=O)c1ccc(-c2ccccc2)cc1)c1nc2ccccc2[nH]1 [4a]
- fold less potent in the target engagement assay (PAD2 [1]; than BB-Cl-amidine (4b)): ~ 3 fold

Structure (SMILES): N=C(CF)NCCC[C@H](NC(=O)c1ccccc1C(=O)O)c1nc2ccccc2[nH]1 [9a]
- fold increase in PAD1 inhibition (PAD1; [3]): 18 fold
- PAD2 potency (PAD2 [2]): relatively unaffected
- fold increase in PAD4 inhibition (PAD4; [3]): 6.5 fold

Structure (SMILES): N=C(CCl)NCCC[C@H](NC(=O)c1ccccc1C(=O)O)c1nc2ccccc2[nH]1 [9b]
- fold increase in PAD1 inhibition (PAD1; [4]): 1.8 fold
- PAD2 potency (PAD2 [2]): relatively unaffected
- fold increase in PAD4 inhibition (PAD4; [4]): 2.3 fold

Structure (SMILES): CCn1c([C@H](CCCNC(=N)CF)NC(=O)c2ccccc2C(=O)O)nc2ccccc21 [11a]
- fold increase in PAD2 inhibition (PAD2 [2]; [3]): 26 fold

Structure (SMILES): N=C(CF)NCCC[C@H](NC(=O)c1cccc2c1C(=O)NC2)c1nc2ccccc2[nH]1 [14a]
- fold increase in PAD2 inhibition (PAD2 [2]; as compared to 9a): ~ 7 fold
- fold increase in PAD2 inhibition (PAD2 [2]; [3]): ~ 9 fold
- fold increase in PAD4 inhibition (PAD4; as compared to 9a): ~ 1.4 fold

Structure (SMILES): CCn1c([C@H](CCCNC(=N)CF)NC(=O)c2cccc3c2C(=O)NC3)nc2ccccc21 [16a]
- fold increase in PAD2 inhibition (PAD2 [2]; as compared to 9a): ~ 41 fold
- fold increase in PAD2 inhibition (PAD2 [2]; [3]): ~ 51 fold
- occupancy of PAD2 (PAD2 [1]; at 25 μM, HEK293T/PAD2 cells): roughly half as potent

Structure (SMILES): COc1cccc2c1nc([C@H](CCCNC(=N)CF)NC(=O)c1cccc3c1C(=O)NC3)n2C [30a]
- fold increase in PAD2 potency and selectivity (PAD2 [2]): > 100 fold
- fold more potent PAD2 inhibitor in vitro (PAD2 [2]): 12–50 fold
- PAD2-selectivity (PAD2 [2]): up to 106 fold
- fold more compound able to enter HEK293T cells (HEK293T/PAD2 cells; than 41a): 6 fold
- fold less cytotoxic (HEK293T cells): > 30 fold

Structure (SMILES): CCn1c([C@H](CCCNC(=N)CF)NC(=O)c2cccc3c2C(=O)NC3)nc2c(OC)cccc21 [31a]
- fold decrease in PAD2 potency (PAD2 [2]): 4 fold
- fold more potent PAD2 inhibitor in vitro (PAD2 [2]): 12–50 fold
- fold less cytotoxic (HEK293T cells): > 30 fold

Structure (SMILES): CCOc1cccc2c1nc([C@H](CCCNC(=N)CF)NC(=O)c1cccc3c1C(=O)NC3)n2C [32a]
- fold decrease in PAD2 potency (PAD2 [2]): ~ 2 fold
- fold more potent PAD2 inhibitor in vitro (PAD2 [2]): 12–50 fold
- fold less cytotoxic (HEK293T cells): > 30 fold

Structure (SMILES): CCOc1cccc2c1nc([C@H](CCCNC(=N)CCl)NC(=O)c1cccc3c1C(=O)NC3)n2C [32b]
- fold decrease in PAD2 potency (PAD2 [2]): ~ 2 fold

Structure (SMILES): COc1ccc2c(c1)nc([C@H](CCCNC(=N)CF)NC(=O)c1cccc3c1C(=O)NC3)n2C [37a]
- fold more potent PAD2 inhibitor in vitro (PAD2 [2]): 12–50 fold
- fold less cytotoxic (HEK293T cells): > 30 fold

Structure (SMILES): CCN1Cc2cccc(C(=O)N[C@@H](CCCNC(=N)CF)c3nc4c(OC)cccc4n3C)c2C1=O [41a]
- fold increase in PAD2 inhibition (PAD2 [2]; [3]): > 300 fold
- fold increase in PAD2 potency and selectivity (PAD2 [2]): > 100 fold
- PAD2-selectivity (PAD2 [2]): up to 106 fold
- fold less compound internalized by the cell (HEK293T/PAD2 cells; than unsubstituted lactams 30a, 31a, 32a, and 37a, mass spectrometry): ~ 6 fold

Structure (SMILES): COc1cccc2c1nc([C@H](CCCNC(=N)CF)NC(=O)c1cccc3c1C(=O)N(C)C3)n2C [49a]
- fold increase in PAD2 potency and selectivity (PAD2 [2]): > 100 fold
- PAD2-selectivity (PAD2 [2]): up to 106 fold
